High-throughput results deposited in PubChem BioAssay by Sanford-Burnham Center for Chemical Genomics.
A selection: hits, their analogues and other compounds. The true share with any hit is near 3%.
UBC13 inh: UBC13 polyubiquitin chain formation inhibitors, primary screen, biochemical, TR-FRET, uHTS; inhibition, % at 20 µM; hit rate 0.47% among 330,000; Ubiquitin-conjugating enzyme E2 N (Homo sapiens), P61088; AID 485273, 2010; in the data active = inhibition above about 45%, passing the limit was not always enough
Target sequence (P61088 whole entry, looked up): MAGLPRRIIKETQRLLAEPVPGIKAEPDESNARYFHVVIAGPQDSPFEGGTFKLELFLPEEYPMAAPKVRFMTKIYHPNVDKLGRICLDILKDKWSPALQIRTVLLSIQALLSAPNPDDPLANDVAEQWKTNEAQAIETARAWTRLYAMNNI
SENP6 block: SENP6 protease inhibitors, primary screen, biochemical, luminescence, uHTS; Sentrin-specific protease 6 (Homo sapiens), Q9GZR1; Recombinant SENP6 catalytic domain, aminoluciferin luminescence; inhibition, % at 10 µM; hit rate 1.8% among 330,000; AID 2599, 2010;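 active = inhibition above about 50% at the single tested dose, limit read from the data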;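 note: plate controls were DMSO wells with enzyme for no effect and DMSO wells lacking enzyme for full effect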
SENP8 block-1: SENP8 protease inhibitors, primary screen, biochemical, luminescence. inhibition, % at 10 µM. purified SENP8, Z-RLRGG-aminoluciferin cleavage. hit rate 1.2% among 330,000. AID 2540, 2010. Sentrin-specific protease 8 (Homo sapiens), Q96LD8; in the data active = inhibition above about 50%
Target sequence (Q96LD8 whole entry, looked up): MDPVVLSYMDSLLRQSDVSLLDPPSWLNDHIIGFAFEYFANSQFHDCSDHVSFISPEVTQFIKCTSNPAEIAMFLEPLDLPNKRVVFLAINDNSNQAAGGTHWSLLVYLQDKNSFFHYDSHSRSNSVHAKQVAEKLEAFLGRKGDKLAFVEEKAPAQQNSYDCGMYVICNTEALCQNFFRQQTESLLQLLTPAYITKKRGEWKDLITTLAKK
SENP8 block-2: human SENP8 protease inhibitors, primary screen, biochemical, fluorescence, Nedd8 protein substrate, uHTS; hit rate 0.64% among 360,000; recombinant SENP8; Sentrin-specific protease 8 (Homo sapiens), Q96LD8; inhibition, % at 20 µM; in the data active = inhibition mostly above about 40%, no sharp cut-off; inactive = mostly below about 27%
SENP7 block: SENP7 protease inhibitors, primary screen, biochemical, luminescence, uHTS. Sentrin-specific protease 7 (Homo sapiens), Q9BQF6. recombinant SENP7, Z-RLRGG-aminoluciferin luminescence, 40 min. inhibition, % at 5 µM. hit rate 1.5% among 330,000;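 active = inhibition above about 50% at the single test dose, limit read from the data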;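 note: plate controls were DMSO with enzyme for no effect and no enzyme buffer wells for full effect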
Apaf1 inhib: inhibitors of human Apaf-1 apoptosome, primary screen, biochemical, DEVD-Rh110 fluorescence, uHTS; reconstituted apoptosome caspase-3 activity; inhibition, % at 20 µM; hit rate 0.71% among 330,000; Apoptotic protease-activating factor 1 (Homo sapiens), O14727; active = inhibition of at least 40% at 20 µM;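 note: plate controls were DMSO wells for no effect and DEVD-CHO caspase inhibitor wells for full effect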
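System: Apoptosome proteins | Medium: Hepes pH 7.5 with detergent and BSA | Also added: Cytochrome c trigger plus (Z-DEVD)2-Rh110 caspase-3 substrate | Incubation: 30 min compound preincubation, 50 min activation, room temperature | Detection: Rhodamine 110 fluorescence at Ex 480/Em 540 nm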
SENP8 conf: SENP8 protease inhibitors, retest, confirmation, biochemical, luminescence, single concentration | AID 488912, 2010 | hit rate 40% among 6,200 | inhibition, % at 12.5 µM | shares compounds with SENP7 block | Recombinant SENP8, Z-RLRGG-aminoluciferin luminescence, 60 min;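 active = mean inhibition across replicates above about 50%, limit read from the data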
SENP6 confirm: SENP6 protease inhibitors, confirmation, biochemical, luminescence, single concentration. recombinant SENP6, Z-RLRGG-aminoluciferin luminescence. AID 488915, 2010. hit rate 58% among 6,200. inhibition, % at 12.5 µM. shares compounds with SENP7 block
SENP7 conf: SENP7 protease inhibitors, retest, confirmation, biochemical, luminescence, single concentration | shares compounds with SENP7 block | recombinant SENP7, Z-RLRGG-aminoluciferin luminescence, 40 min | inhibition, % at 12.5 µM | hit rate 69% among 6,200
Casp3 SENP sel: caspase-3 protease inhibitors, confirmation, selectivity assay for SENP inhibitor project, biochemical, single concentration. shares compounds with SENP7 block. purified caspase-3, Z-DEVD-aminoluciferin luminescence, 60 min. inhibition, % at 12.5 µM. hit rate 60% among 6,200;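 active = mean inhibition above about 50%, limit read from the data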;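 note: plate controls were enzyme with DMSO for no effect and wells without caspase-3 for full effect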
Target sequence (P42574 28-227 limits assumed): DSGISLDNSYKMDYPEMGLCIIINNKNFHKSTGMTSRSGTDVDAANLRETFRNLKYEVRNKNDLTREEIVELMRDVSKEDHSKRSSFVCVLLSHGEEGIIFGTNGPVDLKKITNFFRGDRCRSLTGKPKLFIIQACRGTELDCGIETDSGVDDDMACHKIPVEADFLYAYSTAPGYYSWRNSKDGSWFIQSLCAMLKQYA
SENP luc ctr: luminescence interference (SENP counter-screen); AID 488919; Pre-incubated SENP8/Z-RLRGG-aminoluciferin, luciferase luminescence interference; hit rate 39% among 6,200; inhibition, % at 12.5 µM; shares compounds with SENP7 block;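 active = mean inhibition above about 50% when retested at one dose, limit read from the data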;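 note: plate controls were DMSO wells with completed reaction for no effect and substrate without enzyme for full effect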
An asterisk follows results filed as active; . = no result shown.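 Rule for the calls, unless noted: active = mean inhibition above about 50% in the one-dose retest (limit read from the data); inactive = the rest.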

SMILES	UBC13 inh	SENP6 block	SENP8 block-1	SENP8 block-2	SENP7 block	Apaf1 inhib	SENP8 conf	SENP6 confirm	SENP7 conf	Casp3 SENP sel	SENP luc ctr
COc1ccc2[nH]cc(/C=C/C(=O)c3ccccc3)c2c1	20.3	57.6*	38.5	-291.4	49.3	-6.6	75.3*	71.1*	84.9*	24.8	84.6*
COc1ccc(-c2csc(N3C(=N)SCC3=O)n2)cc1	5.0	73.8*	79.9*	20.9	8.8	-12.1	19.9	12.2	17.0	17.9	0.1
Cc1cccc(C(=O)Nc2ccc(O)cc2C(=O)O)c1	-7.5	93.4*	88.2*	12.6	77.4*	3.3	88.2*	90.0*	99.9*	95.3*	90.6*
Cc1ccsc1CNC(=O)C1(C)CCN1C(C)C (centres undefined)	.	.	.	3.7	.	.	.	.	.	.	.
CCOc1ccc(NC(=O)c2ccccn2)cc1	5.5	91.4*	81.3*	6.1	92.3*	-9.0	91.6*	91.9*	100.0*	95.6*	89.1*
Cc1cc2nc(C3CCCCC3)c(Cc3cccc(F)c3)n2c(C)c1Br	.	.	.	6.5	.	.	.	.	.	.	.
CCC(=O)N1CCC(C)(C(=O)NCc2ccc(F)cc2)C1 (centres undefined)	.	.	.	13.6	.	.	.	.	.	.	.
O=C(Nc1ccc(N2CCOCC2)c2nonc12)C1CCCC1	-35.7	48.8	23.6	35.1	23.6	20.6	.	.	.	.	.
Oc1cc(O)cc(/C=C/c2ccc(O)c(O)c2)c1	15.3	64.6*	44.1	-383.7	44.7	-8.0	63.2*	71.0*	83.2*	63.3*	73.0*
O=C(Nc1ncc([N+](=O)[O-])s1)c1ccccc1Br	-4.6	89.6*	86.3*	27.7	76.3*	-16.9	91.1*	89.9*	100.2*	93.6*	70.9*
Cc1cccc(-c2nnc(-c3ccccc3)o2)c1	1.5	88.0*	74.2*	5.0	86.0*	7.5	4.2	85.8*	97.8*	82.2*	66.4*
CCOC(=O)N/N=C\c1ccc(OC(=O)c2ccc3c(c2)OCO3)cc1	4.3	66.3*	57.8*	8.8	72.0*	6.5	-13.8	-12.9	12.7	2.6	22.5
Cc1cccc(C(=O)Nc2nc3ccc(S(C)(=O)=O)cc3s2)c1	3.4	75.1*	63.3*	-80.8	74.1*	-1.5	6.9	42.4	88.0*	77.8*	-1.8
CCOC(=O)c1csc(-c2ccc(OC)c(OC)c2)n1	-20.5	-6.2	-6.8	-6.5	-4.1	-2.8	.	.	.	.	.
Oc1ccccc1-c1cc(-c2ccco2)[nH]n1	-7.1	33.9	19.2	16.7	-0.5	9.9	.	.	.	.	.
CCCc1cc(C(=O)Nc2ccc(F)cc2F)no1	-3.7	62.9*	38.3	13.1	40.3	0.3	7.7	38.7	71.0*	60.0*	0.0
C#CCOCCOCCOCCNc1nc(N2CCN(C(=O)[C@H](CCCCN)n3cc(C(N)CO)nn3)CC2)nc(N2CCN(C(=O)[C@H](CCC(=O)O)n3cc(C(N)Cc4ccc(O)cc4)nn3)CC2)n1 (some centres undefined)	0.0	-7.8	-21.6	.	3.6	14.5	.	.	.	.	.
CN(C)S(=O)(=O)Oc1ccc(C(=O)Nc2cccc(Cl)c2)cc1	-13.2	58.4*	69.7*	12.5	74.6*	8.7	83.2*	81.8*	95.7*	63.4*	72.4*
COc1ccc2cc(C#N)c(SCC(=O)Nc3nonc3C)nc2c1	6.3	-3.8	-3.3	-121.3	5.4	0.4	.	.	.	.	.
CC(=O)Nc1ccc(-c2ccnc3c2CC(C(=O)Nc2cccnc2)O3)cc1 (centres undefined)	.	.	.	1.5	.	.	.	.	.	.	.
COc1ccc(C/C(=N\OC(C)=O)c2ccc(OC)cc2)cc1	-7.0	95.5*	90.7*	9.9	98.3*	4.2	92.4*	96.5*	101.8*	96.2*	95.3*
CCCCn1nnnc1C1(C)CCC(=O)N1Cc1cccc(F)c1 (centres undefined)	.	.	.	17.1	.	.	.	.	.	.	.
COC(=O)[C@]12CCCCC=C1N(CCc1ccc(OC)c(OC)c1)C(=O)[C@H](CC(=O)NCC1CCCCC1)C2	.	.	.	12.9	.	.	.	.	.	.	.
O=C(Nc1nc2ccccc2s1)c1ccc([N+](=O)[O-])o1	-13.1	75.5*	50.5*	5.8	60.2*	4.6	-28.2	-19.5	-6.2	-5.5	-6.5
CCSc1nsc(NC(=O)Nc2cccc(OC)c2)n1	9.2	16.9	7.8	1.6	-2.7	9.7	.	.	.	.	.
SMILES	UBC13 inh	SENP6 block	SENP8 block-1	SENP8 block-2	SENP7 block	Apaf1 inhib	SENP8 conf	SENP6 confirm	SENP7 conf	Casp3 SENP sel	SENP luc ctr
CCC(=O)Nc1ccc2c(c1)OC[C@@H](C)N(Cc1cccc(F)c1)C[C@@H](C)[C@@H](OC)CN(C)C2=O	.	.	.	21.2	.	.	.	.	.	.	.
COc1ccc2nc(NC(=O)Cc3cccs3)sc2c1	7.3	2.1	5.2	17.2	11.1	2.7	.	.	.	.	.
C[C@@H]1CN([C@H](C)CO)C(=O)CCCn2cc(nn2)CO[C@H]1CN(C)C(=O)c1ccccc1	.	.	.	18.7	.	.	.	.	.	.	.
CCC(C)c1ccc(OCc2ccc(C(=O)O)o2)cc1 (centres undefined)	6.8	95.5*	94.2*	13.5	79.8*	-5.5	3.1	98.3*	102.3*	47.8	97.5*
Oc1ccc(/C=N/Nc2cc(N3CCOCC3)nc(N3CCOCC3)n2)cc1	-27.5	18.6	4.7	-12.0	60.1*	10.9	13.3	32.9	4.4	0.5	2.8
CCOC(=O)c1cccc(NC(=O)CSc2nnc(-c3ccncc3)n2CCCOC)c1	5.0	-19.5	-8.3	-1.3	99.5*	1.7	-11.9	-5.2	-5.1	2.2	3.4
COc1ccc(/C(N)=N/OC(=O)Cc2ccc(C)cc2)cc1	5.3	-3.0	-0.1	25.9	5.1	-3.1	.	.	.	.	.
O=C(OCc1nc2ccccc2s1)c1cccs1	-7.8	74.0*	35.8	-10.4	27.6	-2.6	63.1*	69.7*	84.3*	44.8	63.7*
O=C(OC1CCc2ccccc2C1=O)c1ccccc1O (centres undefined)	5.1	82.4*	70.0*	-0.1	79.7*	14.6	81.4*	79.8*	92.2*	67.0*	31.6
Cn1c(COc2ccccc2Br)nc2ccccc21	11.2	69.4*	60.5*	14.4	49.1	7.9	51.5*	70.7*	91.0*	63.0*	31.3
